This note sets out measurements from ChEMBL document CHEMBL1811797, “Evolution from a natural flavones nucleus to obtain 2-(4-Propoxyphenyl)quinoline derivatives as potent inhibitors of the S. aureus NorA efflux pump” (J Med Chem, 2011).

Experiment [1] has as its target T1, Quinolone resistance protein NorA (Staphylococcus aureus) (UniProt P0A0J7).
T1 sequence (whole entry): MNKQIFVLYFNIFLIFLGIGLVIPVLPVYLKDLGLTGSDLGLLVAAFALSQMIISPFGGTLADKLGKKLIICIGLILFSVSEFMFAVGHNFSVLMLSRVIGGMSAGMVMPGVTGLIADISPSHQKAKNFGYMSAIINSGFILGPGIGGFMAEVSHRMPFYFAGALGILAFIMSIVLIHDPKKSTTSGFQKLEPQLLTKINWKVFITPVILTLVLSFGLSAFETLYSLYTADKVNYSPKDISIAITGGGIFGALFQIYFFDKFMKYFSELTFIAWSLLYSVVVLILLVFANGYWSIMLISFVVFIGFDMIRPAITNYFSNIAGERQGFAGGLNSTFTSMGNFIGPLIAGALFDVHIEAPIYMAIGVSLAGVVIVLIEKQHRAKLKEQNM
Description: Inhibition of NorA in Staphylococcus aureus 1199B assessed as inhibition of ethidium bromide efflux at 50 uM by fluorimetry. The essentials:
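Fluorometric measurement of EtBr loss from norA-overexpressing SA-1199B, with compounds screened at 50 μM. Performed in duplicate; value is mean total efflux over a 5 min time course, expressed as percent inhibition.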

The target of experiment [2] is T1, Quinolone resistance protein NorA (Staphylococcus aureus). In words: Inhibition of wild-type norA expressing Staphylococcus aureus 1199 assessed as reduction in ciprofloxacin MIC.
Experiment [3] concerns Staphylococcus aureus. In words: Potentiation of ciprofloxacin-antibacterial activity against Staphylococcus aureus K1902 bearing norA-deficient mutation assessed as reduction in ciprofloxacin MIC at >25 ug/mL by M7-A7 CLSI microdilution method. Format: functional. A general note: In broth dilution the organism is exposed to a series of concentrations in liquid medium.
For experiment [4], the target named is T2, Quinolone resistance protein NorA (Staphylococcus aureus, UniProt P0A0J7).
T2 sequence (P0A0J7 whole entry): T1 sequence (whole entry)
In words: Inhibition of NorA in Staphylococcus aureus 1199B assessed as inhibition of ethidium bromide efflux dose response curve based fluorometric assay. An outline of the steps:
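Fluorometric EtBr efflux (loss of EtBr) from S. aureus SA-1199B (norA-overexpressing); dose-response curves built to assess activity at concentrations below the 50 μM screening level; duplicate experiments, result expressed as mean total efflux over a 5 min time course; IC50 derived from the curves.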

Experiment [5] has as its system Staphylococcus aureus. In words: Antibacterial activity against Staphylococcus aureus K1902 bearing norA-deficient mutation by M7-A7 CLSI microdilution method. Format: functional.
Experiment [6] has as its system Staphylococcus aureus. In words: Antibacterial activity against wild-type Staphylococcus aureus ATCC 25923 by M7-A7 CLSI microdilution method. Type of experiment: functional.
For experiment [7], the system named is Staphylococcus aureus. Description: Potentiation of ciprofloxacin-antibacterial activity against Staphylococcus aureus K1902 bearing norA-deficient mutation assessed as reduction in ciprofloxacin MIC at 0.78 ug/mL by M7-A7 CLSI microdilution method. Type of experiment: functional.
Experiment [8] has as its target T1, Quinolone resistance protein NorA (Staphylococcus aureus). Description: Inhibition of NorA in Staphylococcus aureus 1199B norA++ and A116E GrlA mutation assessed as reduction in ciprofloxacin MIC at >=12.5 ug/mL.
In experiment [9] the test system is Staphylococcus aureus. Description: Potentiation of ciprofloxacin-antibacterial activity against wild-type Staphylococcus aureus ATCC 25923 assessed as reduction in ciprofloxacin MIC by M7-A7 CLSI microdilution method. Type of experiment: functional, organism-based.
The subject of experiment [10] is Staphylococcus aureus. Description: Antibacterial activity against NorA-expressing Staphylococcus aureus 1199B by M7-A7 CLSI microdilution method. Type of experiment: functional.
The subject of experiment [11] is Staphylococcus aureus. In words: Antibacterial activity against wild-type norA expressing Staphylococcus aureus 1199 by M7-A7 CLSI microdilution method. Format: functional.
In experiment [12] the target is T1, Quinolone resistance protein NorA (Staphylococcus aureus). In words: Inhibition of NorA in Staphylococcus aureus K2378 bearing norA++ efficient mutation assessed as reduction in ciprofloxacin MIC at 6.25 ug/mL.
For experiment [13], the system named is Staphylococcus aureus. Description: Antibacterial activity against Staphylococcus aureus 1199B norA++ and A116E GrlA mutation by M7-A7 CLSI microdilution method. Format: functional.
Experiment [14] deals with Staphylococcus aureus. In words: Antibacterial activity against Staphylococcus aureus K2378 bearing norA++ efficient mutation by M7-A7 CLSI microdilution method. Type of experiment: functional.
Experiment [15] concerns the target T1, Quinolone resistance protein NorA (Staphylococcus aureus). In words: Inhibition of NorA in Staphylococcus aureus 1199B norA++ and A116E GrlA mutation assessed as reduction in ciprofloxacin MIC at 100 ug/mL.
Experiment [16] shares this target. In words: Inhibition of NorA in Staphylococcus aureus K2378 bearing norA++ efficient mutation assessed as reduction in ciprofloxacin MIC at 12.5 ug/mL.
Experiment [17] has the same target. In words: Inhibition of NorA in Staphylococcus aureus 1199B norA++ and A116E GrlA mutation assessed as reduction in ciprofloxacin MIC at 50 ug/mL.
Experiment [18] shares this target. Description: Inhibition of NorA in Staphylococcus aureus K2378 bearing norA++ efficient mutation assessed as reduction in ciprofloxacin MIC at 1.56 ug/mL.
Experiment [19] shares this target. The conditions noted are these: 1199B, 25 ug/mL.
For experiment [20] the target is unchanged. In words: Inhibition of NorA in Staphylococcus aureus K2378 bearing norA++ efficient mutation assessed as reduction in ciprofloxacin MIC at 3.13 ug/mL.
Experiment [21] has the same target. Description: Inhibition of NorA in Staphylococcus aureus 1199B norA++ and A116E GrlA mutation assessed as reduction in ciprofloxacin MIC at >12.5 ug/mL.

Converted amounts (≈) assume the structure as drawn. The source made the active and inactive calls. The calls are words filed in the database; no cut-off is given here. A value given as a limit tells only on which side of the number the result lay.

For `COc1cc2c(=O)cc(-c3ccc(O)cc3)n(C)c2cc1OC`, in experiment [1], the inhibition (in general, the relative decrease from the control value, in per cent) was found to be 0%.
As to `CCCOc1ccc(-c2cc(OCCN3CCCCC3)c3ccccc3n2)cc1`, the inhibition entry in [2] was “inactive”. The “fold change (FC)” value amounted to 8 in the experiment with Staphylococcus aureus [3], 4 in the experiment on Staphylococcus aureus [7], 16 in experiment [8] and 16 in [12]. The IC50 (commonly the concentration that gives 50% inhibition) in experiment [4] worked out at 7 µM. Moreover, the MIC (in general, the least concentration at which growth counts as inhibited) against Staphylococcus aureus [5] came out at 50 µg/mL (≈ 128 µM); in the experiment on Staphylococcus aureus [6], 100 µg/mL (≈ 256 µM); in the experiment with Staphylococcus aureus [10] it was 256 µM (≈ 100 µg/mL); in the experiment on Staphylococcus aureus [11], 100 µg/mL (≈ 256 µM); against Staphylococcus aureus [13], 100 µg/mL (≈ 256 µM); with Staphylococcus aureus [14] it was 50 µg/mL (≈ 128 µM). For the same compound, the outcome in the experiment with Staphylococcus aureus [9] was inactive.
Turning to `CCN(CC)CCOc1cc(-c2ccc(OCCN3CCCCC3)cc2)nc2ccccc12`, the inhibition result in [2] and in [15] was “inactive” in each case. For the same compound, the MIC with Staphylococcus aureus [5] was 100 µg/mL (≈ 223 µM); against Staphylococcus aureus [6], 100 µg/mL (≈ 223 µM); in the experiment with Staphylococcus aureus [10], above 223 µM; in the experiment with Staphylococcus aureus [11], above 100 µg/mL; in the experiment with Staphylococcus aureus [13] it was above 100 µg/mL; against Staphylococcus aureus [14] it was 100 µg/mL (≈ 223 µM). Further, in [16], the fold change (FC) is 4. The result with Staphylococcus aureus [9] was inactive.
For the compound `CCCOc1ccc(-c2cc(=O)c3ccccc3n2C)cc1`, the inhibition in [1] turned out to be 33.9%.
As to `CCCOc1ccc(-c2cc(=O)c3ccccc3n2CCN2CCCCC2)cc1`, the inhibition entry in [2] and in [17] was “inactive” in each case. In addition, the MIC in the experiment on Staphylococcus aureus [5] is above 100 µg/mL; in the experiment with Staphylococcus aureus [6], above 100 µg/mL; against Staphylococcus aureus [10] it was above 256 µM; against Staphylococcus aureus [11], above 100 µg/mL; in the experiment on Staphylococcus aureus [13], above 100 µg/mL; in the experiment with Staphylococcus aureus [14] it was above 100 µg/mL. Besides, the fold change (FC) in experiment [18] was found to be 4. Moreover, the outcome with Staphylococcus aureus [9] was inactive.
Consider `CCCOc1ccc(-c2cc(O)c3ccccc3n2)cc1`, for which the inhibition in experiment [1] came out at 0%.
As for `COC(=O)[C@H]1[C@H]2C[C@@H]3c4[nH]c5cc(OC)ccc5c4CCN3C[C@H]2C[C@@H](OC(=O)c2cc(OC)c(OC)c(OC)c2)[C@@H]1OC` [RESERPINE], the inhibition entry in [2] is “inactive”. Further, in experiment [4], the IC50 stood at 7 µM. The MIC in the experiment on Staphylococcus aureus [5] was above 100 µg/mL; against Staphylococcus aureus [6], above 100 µg/mL; against Staphylococcus aureus [10], above 164 µM; in the experiment on Staphylococcus aureus [11], above 100 µg/mL; in the experiment on Staphylococcus aureus [13], above 100 µg/mL; with Staphylococcus aureus [14], above 100 µg/mL. The result in the experiment with Staphylococcus aureus [9] was inactive.
Regarding `Cn1c(-c2ccc(OCCN3CCOCC3)cc2)cc(=O)c2ccccc21`, in experiment [1], the inhibition was 0%.
For `Cn1c(-c2ccc(O)cc2)cc(=O)c2ccccc21`, the inhibition in experiment [1] was 0%.
`Cn1c(-c2ccccc2)cc(=O)c2cc(O)c(O)cc21`: in [1], the inhibition was 0%.
On the same count and under the same terms, the figure for `Cn1c(-c2ccc(O)cc2)cc(=O)c2cc(O)c(O)cc21` is 0%.
On to `Fc1ccc([C@@H]2CCNC[C@H]2COc2ccc3c(c2)OCO3)cc1` [PAROXETINE], for which, in [1], the inhibition came out at 89.7%. The inhibition result in experiment [19] and in experiment [2] was “inactive” throughout. The IC50 in [4] amounted to 7 µM. Also, the MIC was above 100 µg/mL in the experiment on Staphylococcus aureus [5]; above 100 µg/mL in the experiment on Staphylococcus aureus [6]; above 303 µM against Staphylococcus aureus [10]; above 100 µg/mL in the experiment on Staphylococcus aureus [11]; above 100 µg/mL against Staphylococcus aureus [13]; 100 µg/mL (≈ 304 µM) against Staphylococcus aureus [14]. For the same compound, the result in the experiment on Staphylococcus aureus [9] was inactive.
For `CCCOc1ccc(-c2cc(=O)c3cc(OC)c(OC)cc3n2C)cc1`, in [1], the inhibition was found to be 0%.
In the case of `COc1ccc(-c2cc(=O)c3ccccc3n2C)cc1`, in experiment [1], the inhibition came to 0%.
Take `CCCOc1ccc(-c2cc(OCCN(CC)CC)c3ccccc3n2)cc1`: the inhibition entry in experiment [2] is “inactive”. Moreover, the fold change (FC) in experiment [20] worked out at 16; in the experiment on Staphylococcus aureus [3], 8; in the experiment with Staphylococcus aureus [7], 4; in [21] it was 8. In addition, in experiment [4], the IC50 was 7 µM. Moreover, the MIC in the experiment with Staphylococcus aureus [5] was 50 µg/mL (≈ 132 µM); in the experiment on Staphylococcus aureus [6] it was 100 µg/mL (≈ 264 µM); in the experiment on Staphylococcus aureus [10], above 241 µM; against Staphylococcus aureus [11] it was above 100 µg/mL; in the experiment on Staphylococcus aureus [13], above 100 µg/mL; against Staphylococcus aureus [14], 50 µg/mL (≈ 132 µM). In the experiment on Staphylococcus aureus [9], the outcome was inactive.
Regarding `CCCOc1ccc(-c2cc(OC)c3ccccc3n2)cc1`, the inhibition in [1] worked out at 63.7%.
